Measurements as given in paper PMC7048620 (Nature microbiology, 2020).
Read-outs that look alike come from different tables or passages of the source. Values belong to the molecule of their own block, whether it stands above or below them.

Experiments:
[1] = molecular target: FtsZ-FtsA co-filaments on supported lipid membranes (E. coli) (UniProt P0A9A6); experiment: single-molecule tracking by TIRF microscopy on supported lipid bilayers
[2] = molecular target: FtsZ-FtsA co-filaments on supported lipid membranes (E. coli) (UniProt P0A9A6); experiment: TIRF microscopy of purified proteins on supported lipid bilayers
FtsZ-FtsA co-filaments [3] = molecular target: T1, FtsZ-FtsA co-filaments (Escherichia coli, UniProt P0A9A6+P0ABH0); experiment: Single molecule diffusion and confinement time analysis on supported bilayers; conditions: Cy5-labelled single molecules in presence of Alexa488-FtsZ pattern, Gaussian fit
T1 sequence (P0ABH0 1-420): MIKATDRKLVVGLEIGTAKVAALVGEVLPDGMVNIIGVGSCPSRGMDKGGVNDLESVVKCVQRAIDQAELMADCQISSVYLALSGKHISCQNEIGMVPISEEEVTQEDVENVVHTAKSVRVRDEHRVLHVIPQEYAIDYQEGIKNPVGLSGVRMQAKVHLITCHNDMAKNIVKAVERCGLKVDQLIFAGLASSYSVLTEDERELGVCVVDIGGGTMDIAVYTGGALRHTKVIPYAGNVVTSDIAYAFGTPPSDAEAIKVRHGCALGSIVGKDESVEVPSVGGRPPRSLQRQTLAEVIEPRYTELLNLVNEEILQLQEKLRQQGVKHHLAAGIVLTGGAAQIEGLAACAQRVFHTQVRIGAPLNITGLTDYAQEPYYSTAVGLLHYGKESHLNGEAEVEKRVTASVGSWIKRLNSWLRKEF
T1 sequence (P0A9A6 1-383 partner): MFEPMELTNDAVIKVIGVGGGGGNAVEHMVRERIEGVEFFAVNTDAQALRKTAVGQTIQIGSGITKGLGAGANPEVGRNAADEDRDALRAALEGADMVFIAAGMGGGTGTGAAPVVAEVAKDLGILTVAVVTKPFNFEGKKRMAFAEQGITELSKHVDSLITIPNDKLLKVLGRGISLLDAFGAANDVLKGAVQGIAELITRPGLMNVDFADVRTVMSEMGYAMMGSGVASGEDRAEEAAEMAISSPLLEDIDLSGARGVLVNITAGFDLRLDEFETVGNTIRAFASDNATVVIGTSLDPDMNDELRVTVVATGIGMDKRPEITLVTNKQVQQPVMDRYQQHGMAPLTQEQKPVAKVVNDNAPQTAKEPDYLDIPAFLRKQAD
Summary of the method: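 FtsA (0.45-0.6 μM) and FtsZ (1.5-1.8 μM) with 4 mM ATP/GTP formed steady-state patterns on supported membranes. Unlabelled His-tagged FtsN cytoplasmic peptide (1 μM) was added from solution with 10-20 pM Cy5-labelled peptide (wild-type or variant). TIRF tracking ran at 10 Hz. Diffusion-coefficient density distributions were fitted with a Gaussian (FtsZ, FtsA) or a double Gaussian (FtsN).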

FtsZ-FtsA co-filaments [4] = molecular target: T1, FtsZ-FtsA co-filaments; experiment: FRAP on supported lipid membranes; conditions: mean±SD
Summary of the method: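 Treadmilling patterns were formed on supported lipid membranes with 0.2 mol-% tris-Ni-NTA or 1 mol-% mono-Ni-NTA, using FtsA (0.45-0.6 μM) and FtsZ (1.5-1.8 μM) in 50 mM Tris-HCl pH 7.4, 150 mM KCl, 5 mM MgCl2 with 4 mM ATP/4 mM GTP. His-tagged FtsN cytoplasmic peptide went onto tris-Ni-NTA membranes. A ~15 μm x 15 μm area was bleached and imaged at 2 s/frame; a mono-exponential fit gave the half-time.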

[5] = Sedimentation velocity analytical ultracentrifugation; type: physicochemical, Escherichia coli
Summary of the method: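 Full-length FtsN was loaded at 9-20 μM and read by Rayleigh interference and 280 nm absorbance. Alexa488-FtsA was loaded at 4 μM and read at 495 nm. c(s) distributions came from least-squares boundary modelling.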

FtsA [6] = molecular target: T2, FtsA (Escherichia coli, UniProt P0ABH0); type: binding; conditions: MST
T2 sequence (P0ABH0 1-420): T1 sequence (P0ABH0 1-420)

FtsA [7] = molecular target: T3, FtsA (E. coli, UniProt P0ABH0 1-420); experiment: MST
T3 sequence: T1 sequence (P0ABH0 1-420)

FtsA [8] = molecular target: T3, FtsA; experiment: MST; remark: listed apart in the source
FtsA [9] = molecular target: T3, FtsA; experiment: TIRF microscopy of purified proteins on supported lipid bilayers
[10] = molecular target: the molecule itself; experiment: single-molecule tracking by TIRF microscopy on supported lipid bilayers

Molecule: CCCCCCCC/C=C\CCCCCCCC(=O)OC[C@H](COP(=O)(O)OCCNS(=O)(=O)c1ccc(-c2c3ccc(=[N+](CC)CC)cc-3oc3cc(N(CC)CC)ccc23)c(S(=O)(=O)[O-])c1)OC(=O)CCCCCCC/C=C\CCCCCCCC [rhodamine-PE, 1,2-dioleoyl-sn-glycero-3-phosphoethanolamine-N-(lissaminerhodamine B sulfonyl)]
half-time of fluorescence recovery Ƭ0.5, + FtsA/Z (FtsZ-FtsA co-filaments [4]; after FtsA and FtsZ added): 17.7 ± 0.2 s
half-time of fluorescence recovery Ƭ0.5, alone (FtsZ-FtsA co-filaments [4]; without FtsA and FtsZ): 12.8 ± 3.4 s

Molecule: FtsA: E. coli FtsA (UP P0ABH0), membrane anchor of FtsZ, purified
sedimentation coefficient, main peak ([5]; AlexaFluor488-FtsA in the absence of FtsN, n=2): ~ 2 S
diffusion coefficient (Dcoef) of single trajectories (FtsZ-FtsA co-filaments [3]): 0.0016 ± 0.0003 μm^2/s

B2: FtsZ (natural protein)
chain: T1 sequence (P0A9A6 1-383 partner)
binding result (FtsA [9]): binds
binding result [10]: binds

Continued, in another order:

confinement time [1]: 0.41 s
frequency of confinement events relative to FtsN (cyto-DDEE)His [1]: 3 fold
colocalization efficiency with FtsZ (Pearson correlation coefficient) [2]: 0.62
Molecule: FtsN_(cyto)His, cytoplasmic peptide of FtsN

diffusion coefficient (Dcoef) of single trajectories (FtsZ-FtsA co-filaments [3]): below 1x10^-4 μm^2/s
Molecule: FtsZ: E. coli tubulin-related GTPase FtsZ (UP P0A9A6), purified, fluorescently labelled

interaction with FtsA at high salt (FtsA [6]; 300 mM KCl): significantly weaker
interaction with FtsA in solution (FtsA [6]; Alexa647-FtsA titrated with peptide or protein, n=3): Binding was observed
Kd (FtsA [7]): 250 ± 51 nM
Kd (FtsA [8]): 734 ± 23 nM
B1: Full-length FtsN (His6) (natural protein)
chain: MAQRDYVRRSQPAPSRRKKSTSRKKQRNLPAVSPAMVAIAAAVLVTFIGGLYFITHHKKEESETLQSQKVTGNGLPPKPEERWRYIKELESRQPGVRAPTEPSAGGEVKTPEQLTPEQRQLLEQMQADMRQQPTQLVEVPWNEQTPEQRQQTLQRQRQAQQLAEQQRLAQQSRTTEQSWQQQTRTSQAAPVQAQPRQSKPASSQQPYQDLLQTPAHTTAQSKPQQAAPVARAADAPKPTAEKKDERRWMVQCGSFRGAEQAETVRAQLAFEGFDSKITTNNGWNRVVIGPVKGKENADSTLNRLKMAGHTNCIRLAAGG
sedimentation coefficient, second main peak ([5]; 16 μM in 3.72 mM DDM, Raleigh interference, n=3, compatible with dimers): 5.2 ± 0.1 S
sedimentation coefficient, first main peak ([5]; 16 μM in 3.72 mM DDM, Raleigh interference, n=3, compatible with monomers): 4.1 ± 0.1 S
